Test results reported in ChEMBL document CHEMBL4513216, “Probing the Open Global Health Chemical Diversity Library for Multistage-Active Starting Points for Next-Generation Antimalarials” (ACS Infect Dis, 2020).

Assay: Toxicity liver stage against HepG2, at 10uM
Assay type: cell-based
Parameters: test concentration 10 uM, cell line HepG2-A16-CD81EGFP
Settings: human, HepG2-A16-CD81EGFP cells; read-out: INHIBITION
Method in brief: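 Uninfected HepG2-A16-CD81EGFP cells, 3 × 10^3 per well, 1536-well, plated on prespotted compound at 10 μM final, parasite-free screening media added to match infected plates; puromycin 10 μM positive, DMSO 0.5% negative; run in parallel with 48 h PbLuc assay at 37 °C, 5% CO2; viability by CellTiter-Glo luminescence, normalized to controls.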

Work on `Cc1n[nH]c(C)c1-c1cc(-c2cc[nH]c2)nc(N)c1C#N` yielded a cytotoxicity at 10 µM of 2.41%.

In the case of `CN(c1ccc(C(=O)NCCCN2CCCC2)c(Cl)c1)S(C)(=O)=O`, the cytotoxicity at 10 µM is reported as -10%.

`COc1c(CNCc2ccccc2CO)c(C)nn1C` gave a cytotoxicity at 10 µM of 1.04%.

For `COc1nc(N2CCC(CC(N)=O)CC2)ncc1Br`, the cytotoxicity at 10 µM was 2.99%.

With `COCCCC(=O)NC1(c2cccc(Br)c2)CC1` the cytotoxicity at 10 µM was 2.11%.

Compound `O=C(C1CN(Cc2ccoc2)CC12CCOCC2)N1CCCC1` (stereo not drawn) has a cytotoxicity at 10 µM of 11.2%.

With `O=S(=O)(c1ccc(F)cc1)N1CCOC[C@H](Oc2cnccn2)C1` the cytotoxicity at 10 µM was 5.88%.

`CC(C)(C)c1ncc(C(=O)NCCNC(=O)c2ccc(O)cc2)s1` gave a cytotoxicity at 10 µM of 45.3%.

For `O=C(NCC1(Sc2ccccc2)CC1)c1ccc(=O)[nH]n1`, the cytotoxicity at 10 µM was 1.52%.

For `O=C(CCCN1C(=O)CCC1=O)NCC1(c2ccccc2)CCC1`, the cytotoxicity at 10 µM was -17.1%.

Compound `CN1CCN(C(CNC(=O)c2ccc(Cl)cc2F)c2cccs2)CC1` (stereo not drawn) has a cytotoxicity at 10 µM of 84.6%.

`CC(C)n1cc(CN2CCCN(C(=O)CN3CCCC3=O)CC2)cn1` showed a cytotoxicity at 10 µM of -27.5%.

In the case of `O=C(NC[C@]12COC[C@H]1CN(Cc1cccc(F)c1)C2)c1ccco1`, the cytotoxicity at 10 µM is reported as -66.7%.

With `O=C1N[C@@H]2CCN(C(=O)C3CCC3)[C@@H]2C(=O)N1c1ccc(F)cc1` the cytotoxicity at 10 µM was -6.43%.

Compound `Cc1cc(N2CCCC(N(C)C)C2)n2nccc2n1` (stereo not drawn) has a cytotoxicity at 10 µM of -43.4%.

Work on `CC(Oc1cccc(Cl)c1)C(=O)Nc1cnn(CC(=O)NC2CC2)c1` (stereo not drawn) yielded a cytotoxicity at 10 µM of 1.73%.

Work on `Cc1cc(NC(C)Cn2cccn2)n2nccc2n1` (stereo not drawn) yielded a cytotoxicity at 10 µM of 1.99%.

In the case of `CCCn1cc(NC(=O)c2cccc(CN3CC=CC3)c2)nn1`, the cytotoxicity at 10 µM is reported as -147%.

`N#Cc1ccc(CNc2ncc(C#N)cc2Cl)cc1` gave a cytotoxicity at 10 µM of 17.7%.

In the case of `O=C(NCC(=O)N1CCc2ccccc2C1)c1ccoc1`, the cytotoxicity at 10 µM is reported as -4.59%.

For `c1cncc(COCc2nnc3n2CCN(CC2CC2)C3)c1`, the cytotoxicity at 10 µM was -3.03%.

Work on `O=C(CN1CCCC(c2ccn[nH]2)C1)N1CCCc2ccccc21` (stereo not drawn) yielded a cytotoxicity at 10 µM of -3.41%.

`CN1CCCc2cc(-c3cncn3CC(=O)NC(C)(C)C)ccc21` showed a cytotoxicity at 10 µM of -28.9%.

Work on `CS(=O)(=O)N(Cc1ccon1)c1ccc(F)cc1` yielded a cytotoxicity at 10 µM of 2.24%.

Compound `N#Cc1ccc(C(=O)N2CCCSCC2CN2CCCC2)cc1` (stereo not drawn) has a cytotoxicity at 10 µM of 10.1%.

`c1coc(CN2CCn3c(nc4ccccc43)C2)c1` showed a cytotoxicity at 10 µM of 21.8%.

For `CCNC(=O)CCC(=O)Nc1ccc2nn(C(C)C)cc2c1`, the cytotoxicity at 10 µM was -141%.

In the case of `CCn1cc(CNc2ccc3nccnc3c2)cn1`, the cytotoxicity at 10 µM is reported as 1.42%.

`COC(=O)CC1c2cccnc2C(=O)N1Cc1ccccc1` (stereo not drawn) gave a cytotoxicity at 10 µM of 1.19%.

`O=C(Nc1nncs1)NC1CCc2ccccc21` (stereo not drawn) gave a cytotoxicity at 10 µM of -10%.

For `O=C(COc1ccc2cccnc2c1)N1CCN[C@H]2CS(=O)(=O)C[C@H]21`, the cytotoxicity at 10 µM was 7.98%.

`COc1c(CNCc2ccccc2CN2CCOCC2)c(C)nn1C` showed a cytotoxicity at 10 µM of -0.686%.

In the case of `CC[C@@H](NC(C)=O)C(=O)NCc1cccnc1Oc1ccccc1OC`, the cytotoxicity at 10 µM is reported as -3.06%.

`Cc1nc(-c2ccccc2)n(CC(=O)NC(C)C2CC2)n1` (stereo not drawn) showed a cytotoxicity at 10 µM of 7.44%.

In the case of `c1cc(-c2cn3nccc3nc2C2CCCCC2)nc(N2CCCC2)n1`, the cytotoxicity at 10 µM is reported as 10.7%.

In the case of `Cc1ccccc1CN(C)C(=O)CN1CCCC(Cn2cncn2)C1` (stereo not drawn), the cytotoxicity at 10 µM is reported as -2.87%.

In the case of `Cc1cnn(CC2CCCN2CCc2nc3ccccc3c(=O)[nH]2)c1` (stereo not drawn), the cytotoxicity at 10 µM is reported as -5.79%.

`CCc1ncc2c(n1)CN(CC1CCCCO1)CC2` (stereo not drawn) showed a cytotoxicity at 10 µM of -21.1%.

In the case of `CCOCn1cc(NC(=O)C2CCN(S(C)(=O)=O)CC2)cn1`, the cytotoxicity at 10 µM is reported as -10.7%.

For `CNC(=O)c1cccc(C2CNCCN2C(=O)C2CCNCC2)c1` (stereo not drawn), the cytotoxicity at 10 µM was -2.39%.

Work on `CCS(=O)(=O)N1C[C@H]2CN(Cc3cccc(F)c3)C(=O)[C@H]2C1` yielded a cytotoxicity at 10 µM of 0.442%.

For `CNC(=O)c1ccc(C(=O)N2CCCCC2Cn2cc(C)cn2)cn1` (stereo not drawn), the cytotoxicity at 10 µM was -3.54%.

`Cc1ccnc(OC[C@@]23CCO[C@@H]2CCN(c2ncccn2)C3)n1` gave a cytotoxicity at 10 µM of 4.86%.

Compound `Cc1ccc(-c2nnn(CCN3C(=O)CCC3=O)n2)cc1` has a cytotoxicity at 10 µM of 1.33%.

With `CCS(=O)(=O)CC(=O)Nc1cc(-c2cccc(F)c2F)n[nH]1` the cytotoxicity at 10 µM was 10.7%.

In the case of `O=C(Nc1ccccc1OCC1CCCCO1)c1ccc(O)nc1` (stereo not drawn), the cytotoxicity at 10 µM is reported as 5.41%.

`CC(=O)N1CCC(c2nc3ccc(NC4CCC4)cn3n2)CC1` showed a cytotoxicity at 10 µM of -107%.

Compound `Cc1ncsc1CCN(C)Cc1cc2n(n1)CCN(Cc1ccco1)C2` has a cytotoxicity at 10 µM of -4.93%.

For `Cc1cc(C)c2nc(CN(C)C(C)c3ccncn3)cc(O)c2c1` (stereo not drawn), the cytotoxicity at 10 µM was 4.11%.

`CCOC(=O)C1(O)CCN(C(=O)Nc2cccc(CC)c2)CC1` showed a cytotoxicity at 10 µM of -140%.

With `Cc1ccc(C(=O)N2CCOc3nc(C)ccc32)c(F)c1` the cytotoxicity at 10 µM was -2.71%.

`CC(C)c1nccc(-c2nccn2CCS(C)(=O)=O)n1` showed a cytotoxicity at 10 µM of 4.68%.

Compound `Cc1ccc(SCC(=O)NS(=O)(=O)c2ccc3c(c2)OCCO3)cc1` has a cytotoxicity at 10 µM of -22.1%.

`Cn1cccc1C(=O)N1CCC2(CC1)CN(c1ccsc1)C(=O)CO2` gave a cytotoxicity at 10 µM of -76.9%.

For `O=C(c1cnccn1)N1CCC2(CCN(Cc3ccsc3)C2)CC1`, the cytotoxicity at 10 µM was -3.33%.

`CCn1ncc2c1C(COC)CN(Cc1ccc(OC)cc1)C2` (stereo not drawn) showed a cytotoxicity at 10 µM of 11.4%.

Work on `Cc1ccnn1CCC(=O)N(Cc1ccsc1)CC(C)C` yielded a cytotoxicity at 10 µM of -57.4%.

`O=C(c1ccccc1)N1C[C@H]2CCC[C@@]2(COCc2ccncc2)C1` showed a cytotoxicity at 10 µM of 1.59%.

Work on `CCc1nnc(Nc2cc(C)nc(C3CCN(c4ccncn4)C3)n2)s1` (stereo not drawn) yielded a cytotoxicity at 10 µM of 4.38%.

`O=C(CCNc1ccc(Cl)cn1)NCc1ccncc1` showed a cytotoxicity at 10 µM of -2.31%.

With `COc1cccc2ccc(N3CCC(O)(c4ccc(C)cn4)CC3)nc12` the cytotoxicity at 10 µM was -0.942%.

`c1cncc(C2=NOC3(CCN(Cc4c[nH]c5ccccc45)CC3)C2)c1` showed a cytotoxicity at 10 µM of 9.49%.

`Cc1nc(CCC(=O)NC2CCC2)cc(C2CCCNC2)n1` (stereo not drawn) showed a cytotoxicity at 10 µM of 1.09%.

For `O=C1OCCCN1Cc1nc(-c2ccncc2)no1`, the cytotoxicity at 10 µM was 6.77%.

In the case of `COc1ccc(CN(C(=O)C2CCCS2)c2ccncc2)cc1` (stereo not drawn), the cytotoxicity at 10 µM is reported as 5.57%.

For `CCS(=O)(=O)N1CCc2c(CN3CCOCC3)cncc2C1`, the cytotoxicity at 10 µM was 4.35%.

`c1cc(CN2CCCC23CCCN(Cc2ccoc2)C3)ccn1` (stereo not drawn) showed a cytotoxicity at 10 µM of 2.25%.

Work on `COCCn1ccnc1C1CCCN(C(=O)c2ccccc2C#N)C1` (stereo not drawn) yielded a cytotoxicity at 10 µM of -0.675%.

With `O=C(CCn1cncn1)Nc1ccc(F)cc1OCC1CC1` the cytotoxicity at 10 µM was -2.58%.

Compound `O=C(N1CCCC1)N1CCCC2(CCN(c3ccsc3)C2=O)C1` (stereo not drawn) has a cytotoxicity at 10 µM of -74.1%.

`NC(=O)c1nc2c(s1)CCN(C(=O)Nc1ccccc1)CC2` showed a cytotoxicity at 10 µM of 12.5%.

For `COC[C@@]12CCO[C@@H]1CCN(C(=O)C1CC(F)(F)C1)C2`, the cytotoxicity at 10 µM was -97.4%.

With `Cc1cc(C)c2c(OCC(=O)NC(C)C)nn(C)c2n1` the cytotoxicity at 10 µM was -7.25%.

With `CCc1nnc(CN(C)Cc2cccc(C(=O)Nc3ccnn3C)c2)o1` the cytotoxicity at 10 µM was -3.7%.

For `NCCn1nc(C2CCN(Cc3ccc(Cl)c(Cl)c3)C2)c2nccnc21` (stereo not drawn), the cytotoxicity at 10 µM was 27.7%.

In the case of `Clc1ccc(-c2nnc(CNCCn3cccn3)o2)c(Cl)c1`, the cytotoxicity at 10 µM is reported as -4.86%.

Compound `N#CC1(NC(=O)c2nccc3ccccc23)CCSCC1` has a cytotoxicity at 10 µM of 8.8%.

For `Cc1nc(O)ccc1C(=O)NCc1ncoc1C`, the cytotoxicity at 10 µM was 5.68%.

`CC(C)n1cc(S(=O)(=O)N2CCSCC2)cn1` gave a cytotoxicity at 10 µM of 6.64%.

With `O=C(Nc1ccc(-n2ccc(C(=O)O)n2)cc1)c1ccccc1` the cytotoxicity at 10 µM was -139%.

`Cc1cc(C)n(CC2CCCN2CCCS(C)(=O)=O)n1` (stereo not drawn) showed a cytotoxicity at 10 µM of -3.48%.

`O=C(c1ccncc1)N1CCc2onc(CN3CCCC3)c2C1` gave a cytotoxicity at 10 µM of -3.7%.

Work on `CC1CCN(C(=O)C(C)N2CCN(c3nccs3)CC2)CC1` (stereo not drawn) yielded a cytotoxicity at 10 µM of 0.583%.
